pEC50, pIC50: −log10 of the molar value. Activity calls are given as the source filed them. No cut-off for these calls is given here.
Key:
Plasmodium falciparum [1] = assay: Binding affinity to Plasmodium falciparum PF14_0517 at 2.5 mM by LC/MS/MS analysis
How it was run: (§1)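 P. falciparum parasite lysate was incubated with agarose-immobilized inhibitor and washed extensively. Retained proteins were eluted with urea, resolved by SDS-PAGE and identified by LC/MS/MS. In a competition arm, free inhibitor (2.5 mM) was added to the lysate before incubation with the beads under identical conditions.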

Plasmodium falciparum [2] = assay: Binding affinity to Plasmodium falciparum PFI0180w at 2.5 mM by LC/MS/MS analysis; how it was run: as §1
Plasmodium falciparum [3] = assay: Binding affinity to Plasmodium falciparum PFI1680w at 2.5 mM by LC/MS/MS analysis; how it was run: as §1
Plasmodium falciparum [4] = assay: Antiplasmodial activity against Plasmodium falciparum 3D7 after 72 hrs by SYBR green assay; type: functional, organism-based; details: 3D7, 72 h
Plasmodium falciparum [5] = assay: Upregulation of proteasome gene expression in Plasmodium falciparum at 460 nM after 48 hrs by microarray analysis; type: functional, organism-based
How it was run: (§2)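 P. falciparum 3D7 was grown in human O+ erythrocytes. Heterogeneous, unsynchronized parasites were incubated with 460 nM compound for 24 or 48 h, then compared with untreated parasites on a full-genome microarray. Transcript changes were called by a statistical test.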

Plasmodium falciparum [6] = assay: Upregulation of DNA replication gene expression in Plasmodium falciparum at 460 nM after 48 hrs by microarray analysis; type: functional, organism-based; how it was run: as §2
Toxoplasma gondii [7] = assay: Antimicrobial activity against Toxoplasma gondii […] infected in african green monkey BSC1 cells assessed as parasite invasion at 12.5 uM after 48 hrs by microscopy relative to control; type: functional, BSC-1
Toxoplasma gondii [8] = assay: Antimicrobial activity against Toxoplasma gondii […] infected in african green monkey BSC1 cells assessed as parasite invasion at 6.25 uM after 48 hrs by microscopy relative to control; type: functional, BSC-1
Toxoplasma gondii [9] = assay: Antimicrobial activity against Toxoplasma gondii […] infected in african green monkey BSC1 cells assessed as parasite invasion at 3.1 uM after 48 hrs by microscopy relative to control; type: functional, BSC-1
Plasmodium falciparum [10] = assay: Antiplasmodial activity against multidrug-resistant Plasmodium falciparum Dd2 after 72 hrs by SYBR green assay; type: functional, organism-based; details: Dd2, 72 h
How it was run: (§3)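 Parasites grown in human O+ erythrocytes in RPMI with human serum and albumax. For the assay, serially diluted compounds were added to screening medium (RPMI, 4.16 mg/ml albumax) at 2.5% hematocrit and 0.3% parasitemia, then incubated 72 h in 93% N2/4% CO2/3% O2. DMSO served as baseline and uninfected erythrocytes as background. SYBR Green fluorescence was read at 520 nm to give EC50.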

Plasmodium falciparum [11] = assay: Antiplasmodial activity against chloroquine-resistant Plasmodium falciparum W2 after 72 hrs by SYBR green assay; type: functional, organism-based; details: W2, 72 h; how it was run: as §3
[12] = Cytotoxicity against human HuH7 cells after 72 hrs by Cell Titer Glo assay; type: cell-based, Huh-7; details: read-out: ED50
How it was run: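 Cells seeded at 250 per well in DMEM with 5% fetal bovine serum. Compound added the next day, followed by 72 h culture to match the parasite proliferation assay. Viability read by Cell Titer Glo luminescence.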

[13] = Inhibition of GST-fused Plasmodium falciparum recombinant CDPK5 expressed in Escherichia coli Rosetta 2 assessed as inhibition of [gamma-33P]ATP incorporation into substrate peptide by scintillation counting
Plasmodium falciparum [14] = assay: Binding affinity to Plasmodium falciparum PFI0875w at 2.5 mM by LC/MS/MS analysis; how it was run: as §1
Plasmodium falciparum [15] = assay: Binding affinity to Plasmodium falciparum PFL1545c at 2.5 mM by LC/MS/MS analysis; how it was run: as §1
Plasmodium falciparum [16] = assay: Binding affinity to Plasmodium falciparum PF14_0359 at 2.5 mM by LC/MS/MS analysis; how it was run: as §1
Plasmodium falciparum [17] = assay: Binding affinity to Plasmodium falciparum MAL7P1.228 at 2.5 mM by LC/MS/MS analysis; how it was run: as §1
Plasmodium falciparum [18] = assay: Binding affinity to Plasmodium falciparum PF14_0102 at 2.5 mM by LC/MS/MS analysis; how it was run: as §1
Plasmodium falciparum [19] = assay: Binding affinity to Plasmodium falciparum PF11_0037 at 2.5 mM by LC/MS/MS analysis; how it was run: as §1
Plasmodium falciparum [20] = assay: Binding affinity to Plasmodium falciparum PF10_0268 at 2.5 mM by LC/MS/MS analysis; how it was run: as §1
Plasmodium falciparum [21] = assay: Binding affinity to Plasmodium falciparum PF14_0541 at 2.5 mM by LC/MS/MS analysis; how it was run: as §1
Plasmodium falciparum [22] = assay: Binding affinity to Plasmodium falciparum PFF0160c at 2.5 mM by LC/MS/MS analysis; how it was run: as §1
Plasmodium falciparum [23] = assay: Binding affinity to Plasmodium falciparum PF14_0096 at 2.5 mM by LC/MS/MS analysis; how it was run: as §1
Plasmodium falciparum [24] = assay: Binding affinity to Plasmodium falciparum PF13_0304 at 2.5 mM by LC/MS/MS analysis; how it was run: as §1
Plasmodium falciparum [25] = assay: Binding affinity to Plasmodium falciparum PFI0235w at 2.5 mM by LC/MS/MS analysis; how it was run: as §1
[26] = Cmax in BALB/c mouse at 20 mg/kg single oral dose after 24 hrs by LC/MS/MS analysis; details: in vivo
Toxoplasma gondii [27] = assay: Antimicrobial activity against Toxoplasma gondii […] infected in african green monkey BSC1 cells assessed as parasite invasion at 50 uM after 90 mins by microscopy relative to control

N[C@H]1CC[C@H](Nc2nc(Nc3ccc(C(=O)N4CCCCC4)cc3)c3ncn(-c4cccc(F)c4)c3n2)CC1 [PURFALCAMINE]
Activity (Plasmodium falciparum [1]): inactive | Activity (Plasmodium falciparum [2]): inactive | Activity (Plasmodium falciparum [3]): inactive | pEC50 (Plasmodium falciparum [4]): 6.64 | Activity (Plasmodium falciparum [5]): Active | Activity (Plasmodium falciparum [6]): Active | Activity (Toxoplasma gondii [7]): 20% | Activity (Toxoplasma gondii [8]): 20% | Activity (Toxoplasma gondii [9]): 60% | pEC50 (Plasmodium falciparum [10]): 6.59 | pEC50 (Plasmodium falciparum [11]): 6.75 | CC50 at 72 h [12]: 5.48 µM | pIC50 [13]: < 5.46 | Activity (Plasmodium falciparum [14]): inactive | Activity (Plasmodium falciparum [15]): inactive | Activity (Plasmodium falciparum [16]): inactive | Activity (Plasmodium falciparum [17]): inactive | Activity (Plasmodium falciparum [18]): inactive | Activity (Plasmodium falciparum [19]): inactive | Activity (Plasmodium falciparum [20]): inactive | Activity (Plasmodium falciparum [21]): inactive | Activity (Plasmodium falciparum [22]): inactive | Activity (Plasmodium falciparum [23]): inactive | Activity (Plasmodium falciparum [24]): inactive | Activity (Plasmodium falciparum [25]): inactive | Cmax [26]: 2600 nM | Activity (Toxoplasma gondii [27]): <=20%

From ChEMBL document CHEMBL1212705, “Gene expression signatures and small-molecule compounds link a protein kinase to Plasmodium falciparum motility” (Nat Chem Biol, 2008)
